The results in this text go back to PubChem BioAssay.

Values without a mark were called inactive. Results filed as inconclusive are left out. Calls of active or inactive are those of the source.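 How the source made its calls, unless noted: active means cell viability at or below a set limit in both duplicate runs, the limit being the all-compound median minus 4 SD (cut at about 23% in these data, passing the limit was not always enough); inconclusive means no clear call, values can overlap the other calls; inactive means the rest.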

Experiment [1] can be described thus: S. cerevisiae growth inhibition in permissive medium (OD615), pilot counter-assay for S. cerevisiae lifespan shortening project, permissive growth control (AID 705;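 active means growth inhibition above 25% in both replicates, a cutoff set 3 SD above the mean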). Particulars: OD615, 24 h, at 10 µM, stronger effect = higher value. The gist of the method: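 Material: engineered DeaD yeast; Compound: one dose 10 µM, DMSO 0.25% final; Detection: absorbance (optical density) at 615 nm; Buffer or medium: permissive raffinose/galactose medium; Timing: 24 h exposure, 30 °C.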

Experiment [2] in a line: S. cerevisiae growth inhibition in restrictive medium, OD615, pilot screen, restrictive growth control, yeast lifespan reduction project (AID 706;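 active means growth inhibition above a set limit, 3 SD over mean compound inhibition, in both replicates, cut at about 43% in these data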;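 further: modified DeaD lifespan yeast strain shifted to restrictive glucose medium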). Particulars: OD615, 48 h, at 10 µM, stronger effect = higher value. Summed up:
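Buffer or medium: restrictive glucose medium (CSMM-D); test system: modified S. cerevisiae; doses: single dose of 10 µM compound final, 0.25% DMSO; schedule: 48 h compound exposure at 30 °C; detection: absorbance (optical density) measured at 615 nm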

Experiment [3] can be described thus: doxorubicin toxicity protection in MRP-1 cells – H69AR cells, CellTiter-Glo, duplicate, MRP-1 activator project, pilot screen (AID 807;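 active means viability increase at or above a cutoff of the median across tested compounds plus 3 SD, cut at about 8.5% in these data, passing the limit was not always enough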;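 further: compound pretreatment 18-22 h then 72 h combined with doxorubicin; 0% = doxorubicin alone and 100% = vehicle without doxorubicin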). The following applies: H69AR viability with doxorubicin, CellTiter-Glo luminescence; at 10 µM; stronger effect = higher value.
The nature of experiment [4]: viability of HCT116 without oncogenic beta-catenin – human colon tumor cells, pilot screen (AID 823).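 Further: 0% = wells killed by 20 µM Hyamine and 100% = untreated DMSO cell wells.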 Particulars: HCT116 beta-catenin knockout viability, CellTiter-Glo, 60 h; at 10 µM; stronger effect = lower value.
Experiment [5] can be described thus: viability of PTEN-null HCT116 cells – cell-based, HCT116 clonal line, CellTiter-Glo, pilot screen (AID 824;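 active means viability at or below 27.92% in each of two runs, the all-compound median minus 4 SD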;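 further: 0% = 20 µM Hyamine control and 100% = vehicle cell control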). The following applies: HCT116 PTEN-deleted viability, 60 h, at 10 µM, stronger effect = lower value. A general note: Cellular ATP, detected with luciferase, serves as a proxy for viable cell number.
Experiment [6] is described as follows: RAM pathway blockade in budding yeast – dse1pr::URA3 reporter, 5-FOA selection, pilot screen (AID 869;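 active means inhibition over a set limit, the all-compound mean plus 3 SD, in both replicate runs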;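 further: 0% = DMSO wells with no growth and 100% = 10 µM 1-NA-PP1 with full growth; RAM network block rescues cells from 5-FOA so hits raise OD615 growth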). Particulars: S. cerevisiae dse1pr::URA3 5-FOA growth, OD615, 2 d; at 10 µM; stronger effect = higher value; strain carries analog-sensitive mutant Cbk1 kinase.
The nature of experiment [7]: RAM signaling pathway blockade in yeast – S. cerevisiae, Pdr1DBD-CYC8 efflux-inhibited sensitized strain, primary screen (AID 1298;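 active means RAM network inhibition above 8.4% in each of two replicates, 3 SD over the compound average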;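 further: 0% = DMSO untreated cells without growth and 100% = 10 µM 1-NA-PP1 full growth; higher means more yeast growth rescued from 5-FOA killing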). The following applies: S. cerevisiae cbk1-as DSE1-URA3 strain, 5-FOA growth OD615, 2 d; at 50 µM; stronger effect = higher value.

The term viability denotes a read-out of living cells in per cent, often relative to untreated cells. As a reminder, the inhibition is the drop in the measured response relative to a control, in per cent. In the case of `CCOC(=O)N1CCC(Nc2c(N3CCN(c4cc(Cl)ccc4C)CC3)c(=O)c2=O)CC1`, the growth inhibition in experiment [1] was 3.09%; in experiment [2] it was 4.44%. In addition, the viability increase in experiment [3] was -2.34%. The viability in experiment [4] was 71.9%; in experiment [5] it was 72.3%. Further, the inhibition in experiment [6] was 2.42%. In experiment [7], the RAM network inhibition was 2.95%.

On to `Cc1cccc2sc(NC(=O)CCNS(=O)(=O)c3cccc4nonc34)nc12`, for which the results for the growth inhibition in experiment [1] and in experiment [2] were -11.1% and -6.5%, respectively. The viability increase in experiment [3] is -5.31%. Moreover, the figures for the viability in experiment [4] and in experiment [5] were 86.1% and 80.7%, respectively. Moreover, the inhibition in experiment [6] was 2.71%. The RAM network inhibition in experiment [7] was 7.24%.

With `COc1cc(NS(=O)(=O)c2ccc(NC(=O)C34CC5CC(CC(C5)C3)C4)cc2)ncn1`, the growth inhibition is -0.475% in experiment [1] and -24.6% in experiment [2]. Further, in experiment [3], the viability increase was -1.47%. The viability in experiment [4] was 98.1%; in experiment [5] it was 91.9%. In addition, in experiment [6], the inhibition is 2.73%. The RAM network inhibition in experiment [7] was 8.43%.

Turning to `O=C1c2ccccc2C(=O)N1Cc1nc2ccccc2c(=O)n1CCCn1ccnc1`, the growth inhibition in experiment [1] was -3.57%; in experiment [2], 0.74%. The viability increase in experiment [3] is -1.98%. Besides, the viability in experiment [4] is 96.3%; in experiment [5] it was 101%. Further, in experiment [6], the inhibition is 0.915%. Also, the RAM network inhibition in experiment [7] is 4.3%.

`CC(Sc1ccc2nnc(-c3ccc(F)cc3)n2n1)C(=O)O` (stereo not given): the growth inhibition in experiment [1] was 8.21%; in experiment [2] it was 52.5% (active). Further, the viability increase in experiment [3] was -1.09%. The figures for the viability in experiment [4] and in experiment [5] were 100% and 94.2%, respectively. Also, the inhibition in experiment [6] is 1.28%. In addition, in experiment [7], the RAM network inhibition is 1.27%.

As to `CCCCSc1nc(N)c(NC(=O)c2ccco2)c(=O)[nH]1`, the growth inhibition in experiment [1] was -12.7%; in experiment [2], -14.2%. Moreover, the viability increase in experiment [3] was -2%. Further, the viability in experiment [4] was 101%; in experiment [5], 93.4%. Moreover, in experiment [6], the inhibition was 1.58%. Besides, in experiment [7], the RAM network inhibition was 0.8%.

Consider `COCCNC(=O)C1CC(=O)N(c2ccc(F)c(Cl)c2)C1` (stereo not given), for which the growth inhibition is -2.14% in experiment [1] and -4% in experiment [2]. For the same molecule, the viability increase in experiment [3] was 0.07%. The viability was 105% in experiment [4] and 95.7% in experiment [5]. The inhibition in experiment [6] is 0.835%. Further, in experiment [7], the RAM network inhibition is 1.14%.

For `CCOC(=O)N1CCN(C(=O)Cn2c(=O)sc3ccccc32)CC1`, the growth inhibition was -1.79% in experiment [1] and -7.62% in experiment [2]. Besides, in experiment [3], the viability increase was -0.84%. Further, the results for the viability in experiment [4] and in experiment [5] were 100% and 97.6%, respectively. In addition, the inhibition in experiment [6] is 1.68%. In addition, the RAM network inhibition in experiment [7] is 5.71%.

As to `COc1ccc(NC(=O)Nc2ccc3nccnc3c2)cc1`, the growth inhibition was -13.5% in experiment [1] and -17.2% in experiment [2]. Besides, the viability increase in experiment [3] is -4.49%. Besides, the viability is 67.5% in experiment [4] and 68.7% in experiment [5]. In addition, in experiment [6], the inhibition was 1.81%. For the same molecule, the RAM network inhibition in experiment [7] was 3.72%.

`Cc1ccc(N(C(C)C(=O)O)S(=O)(=O)c2cccnc2)cc1` (stereo not given): the growth inhibition in experiment [1] was 2.72%; in experiment [2], 0.165%. In addition, the viability increase in experiment [3] was -1.52%. Also, the viability is 95.1% in experiment [4] and 101% in experiment [5]. The inhibition in experiment [6] is -0.19%. Moreover, in experiment [7], the RAM network inhibition is 1.61%.

For the molecule `c1ccc2c(c1)[nH]c1nc3nncn3nc12`, the growth inhibition is -7.18% in experiment [1] and -14.9% in experiment [2]. Moreover, the viability increase in experiment [3] is -1.07%. Further, the results for the viability in experiment [4] and in experiment [5] were 94% and 93%, respectively. The inhibition in experiment [6] was 1.29%. Moreover, the RAM network inhibition in experiment [7] is 7.04%.

In the case of `COC(=O)C1(C)Nc2ccccc2C(=O)N1c1ccccc1OC` (stereo not given), the growth inhibition is -17% in experiment [1] and -23.6% in experiment [2]. Also, the viability increase in experiment [3] is -0.77%. The viability in experiment [4] is 103%; in experiment [5], 88.5%. Moreover, the inhibition in experiment [6] was 1.97%. Moreover, in experiment [7], the RAM network inhibition was 5.8%.

Consider `CCSc1nc2c(c(=O)[nH]1)C(C(C)C)C(C#N)=C(N)O2` (stereo not given), for which the growth inhibition in experiment [1] was -20.5%; in experiment [2], -13%. In experiment [3], the viability increase was -2.8%. Moreover, the viability was 106% in experiment [4] and 98.9% in experiment [5]. In addition, in experiment [6], the inhibition was 0.63%. Moreover, the RAM network inhibition in experiment [7] was 2.73%.

For `Cc1nn(-c2ccccc2)c(C)c1C(=O)OCC(=O)Nc1ccc2c(c1)OCO2`, the figures for the growth inhibition in experiment [1] and in experiment [2] were -15.6% and -15.7%, respectively. In addition, in experiment [3], the viability increase is -0.97%. Further, the viability in experiment [4] is 95.3%; in experiment [5], 92.9%. For the same molecule, the inhibition in experiment [6] is 3.68%. Besides, the RAM network inhibition in experiment [7] is 3.09%.

Regarding `COc1ccc(CCNC(=O)c2c(O)c3c([nH]c2=O)CCCC3)cc1`, the growth inhibition in experiment [1] was -0.92%; in experiment [2], -15.2%. Also, the viability increase in experiment [3] was -0.72%. Moreover, the viability in experiment [4] is 97.1%; in experiment [5], 90%. Also, the inhibition in experiment [6] is 1.77%. The RAM network inhibition in experiment [7] is 4.09%.
